The values that follow come from publication PMC10258837 (Journal of the American Chemical Society, 2021).

Assay [1] relates to Mur21. Description: amino acid-dependent ATP-PPi exchange, Mur21. It counts as biochemical, Streptomyces sp. NRRL 30471. The following applies: amino acid-dependent ATP-PPi exchange assay; MBP fusion.
The subject of another assay is VioC. Description: VioC hydroxylation. It counts as biochemical, Streptomyces sp. strain ATCC11861. The following applies: free L-Arg; experimental control.
Another assay relates to AnpI. Briefly: AnpI substrate test. It counts as biochemical, Streptomyces lavendulae subsp. lavendulae strain NRRL B-2775. The following applies: free (not T domain-bound) substrate.
The next assay relates to SlAnpD(AT). Description: amino acid-dependent ATP-PPi exchange, SlAnpD. The class given is biochemical, Streptomyces lavendulae subsp. lavendulae strain NRRL B-2775. The following applies: amino acid-dependent ATP-PPi exchange assay; truncated, lacking the C domain.
In a further assay the test system is Mur16. The following applies: cited from earlier work.
Assay [2] concerns the target T1, Mur15 (Streptomyces sp. NRRL 30471, UniProt F2WUC7). Description: Mur15 substrate scope. The class given is biochemical. The following applies: for Mur15-catalyzed hydroxylation of free amino acid: LC-MS with authentic hydroxylated standards; for Mur15-catalyzed hydroxylation (substrate conversion): Fe2+, αKG and O2, LC-MS. The procedure, abridged:
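Mur15 incubated with Fe2+, αKG and O2 plus either a muraymycin substrate purified from Streptomyces sp. NRRL 30475 or a synthetic deaminoribose analogue. Reactions analysed by HPLC against a control without enzyme. Product identity checked by co-injection with authentic hydroxylated standard.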

Another assay has as its system AnpF orthologs. Description: amino acid-dependent ATP-PPi exchange, AnpF orthologs. The class given is biochemical. Conditions: amino acid-dependent ATP-PPi exchange assay.
For assay [3], the system named is AnpE orthologs. Briefly: amino acid-dependent ATP-PPi exchange, AnpE orthologs. It counts as biochemical. The following applies: amino acid-dependent ATP-PPi exchange assay.
In another assay the test system is Mur27. Briefly: amino acid-dependent ATP-PPi exchange, Mur27. It counts as biochemical, Streptomyces sp. NRRL 30471. The following applies: amino acid-dependent ATP-PPi exchange assay; MBP fusion.
The next assay deals with SadA. Conditions: cited from earlier work.
The test system of the next assay is any NRPS. The following applies: [14C]NaHCO3; Figure S10.
In assay [4] the target is T1, Mur15. Description: Mur15 single-substrate kinetic analysis and turnover. It counts as biochemical. The following applies: for Km / kcat: single-substrate kinetic analysis with saturating αKG, Michaelis-Menten. The procedure, abridged:
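Mur15 reaction with Fe2+, αKG and O2 as cofactor and cosubstrates. The native muraymycin substrate, purified from Streptomyces sp. NRRL 30475, is varied for single-substrate kinetics.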

A further assay deals with M. smegmatis. Briefly: anti-M. smegmatis activity. It counts as cell-based. The following applies: 8 compared with 3; Table S3.
In the next assay the test system is E. coli. Briefly: anti-E. coli activity. The class given is cell-based. The following applies: 8 compared with 3; E. coli strain not stated; Table S3.
For another assay, the system named is Mur12. Briefly: T domain loading by SDS-PAGE with phosphor imaging, Mur12. Conditions: 14C-labelled amino acid, CoA and Sfp. It counts as biochemical, Streptomyces sp. NRRL 30471.
Another assay has as its system holo-SlAnpD(AT). Description: covalent modification by phosphor imaging, holo-SlAnpD. It counts as biochemical, Streptomyces lavendulae subsp. lavendulae strain NRRL B-2775. The following applies: 14C-labelled amino acid; phosphor imaging of gels.
For assay [5], the system named is Mur21. Description: T domain loading by SDS-PAGE with phosphor imaging, Mur21. The following applies: 14C-labelled amino acid, MBP fusion. The class given is biochemical, Streptomyces sp. NRRL 30471.
In assay [6] the test system is AnpE orthologs. Description: covalent modification by phosphor imaging, AnpE orthologs. The following applies: 14C-labelled amino acid. The class given is biochemical.
The test system of another assay is Mur14. Description: T domain loading by SDS-PAGE with phosphor imaging, Mur14. It counts as biochemical, Streptomyces sp. NRRL 30471. Conditions: 14C-labelled amino acid; Mur27 with Mur14.
A further assay has as its system AnpF. Description: covalent modification by phosphor imaging, AnpF. It counts as biochemical. The following applies: 14C-labelled amino acid.

In the case of `CC(C)[C@H](O)[C@H](N)C(=O)O` [(2S,3S)-2, (2S,3S)-β-OH-Leu], the “A domain activation of amino acid by Mur21” value in the assay on Mur21 [1] is “inactive”.

`N=C(N)NCCC[C@H](N)C(=O)O` [L-Arg]: the “hydroxylation by VioC” value in the assay with VioC was “shown to hydroxylate free L-Arg”. The “conversion by AnpI” value with AnpI is reported as 1 was not detected. Further, the “A domain specificity of SlAnpD(AT)” value in the assay with SlAnpD(AT) is “high specificity”. In addition, the “hydroxylation by Mur16” value with Mur16 is recorded as “did not hydroxylate L-Arg”. For the same molecule, at Mur15 [2], the “Mur15-catalyzed hydroxylation of free amino acid” value is given as “no peaks corresponding to a hydroxylated product were detected”.

Regarding `N[C@@H](CS)C(=O)O` [L-Cys], the “A domain activation by AnpF orthologs” value with AnpF orthologs is “slight preference”.

With `N[C@@H](Cc1c[nH]cn1)C(=O)O` [L-His], the “A domain activation by AnpF orthologs” value with AnpF orthologs is “slight preference”.

As for `CC[C@H](C)[C@H](N)C(=O)O` [L-Ile], the “A domain activation by AnpF orthologs” value with AnpF orthologs is reported as “slight preference”. Also, the “A domain activation by AnpE orthologs” value in the assay on AnpE orthologs [3] is “very low activity”. Consider `CC(C)C[C@H](N)C(=O)O` [L-Leu], for which the “A domain activation of amino acid by Mur21” value in the assay on Mur21 [1] is “preferential activity”. Also, the “A domain activation by AnpF orthologs” value in the assay with AnpF orthologs is on record as “slight preference”. Also, in the assay with AnpE orthologs [3], the “A domain activation by AnpE orthologs” value was “highest activity”. Further, at Mur15 [2], the “Mur15-catalyzed hydroxylation of free amino acid” value is given as “no peaks corresponding to a hydroxylated product were detected”.

With `CSCC[C@H](N)C(=O)O` [L-Met], in the assay with AnpF orthologs, the “A domain activation by AnpF orthologs” value is “slight preference”. Moreover, the “A domain activation by AnpE orthologs” value in the assay with AnpE orthologs [3] is “highest activity”. `N[C@@H](Cc1ccccc1)C(=O)O` [L-Phe]: in the assay on AnpF orthologs, the “A domain activation by AnpF orthologs” value is recorded as “slight preference”. Same read-out and setting: to `N[C@@H](Cc1c[nH]c2ccccc12)C(=O)O` [L-Trp] belongs “no activity”. As for `CC(C)[C@H](N)C(=O)O` [L-Val], the “A domain activation of amino acid by Mur27” value in the assay with Mur27 was “relatively low activity yet with modest specificity”. Also, in the assay with AnpF orthologs, the “A domain activation by AnpF orthologs” value is given as “slight preference”. For the same molecule, the “A domain activation by AnpE orthologs” value with AnpE orthologs [3] is on record as “very low activity”.

As for `CC(=O)N[C@@H](CC(C)C)C(=O)O` [N-acetyl-L-Leu], in the assay with SadA, the “conversion by SadA to hydroxylated product” value was “hydroxylated product with (2S,3R)-stereochemical configuration”.

`CC(C)C[C@H](NC(=O)CCC(=O)O)C(=O)O` [N-succinyl-L-Leu]: the “conversion by SadA to hydroxylated product” value in the assay on SadA is “hydroxylated product with (2S,3R)-stereochemical configuration”. `O=[14C]([O-])O.[Na+]` [[^14C]NaHCO3]: in the assay on any NRPS, the “radiolabelling of NRPS” value is given as “inability to radiolabel any NRPS”. The Km is the concentration of substrate that gives half-maximal velocity. One may read the kcat as the number of substrate molecules converted per active site and unit of time at saturation. With `CO[C@H]1[C@H](O[C@H]([C@H]2O[C@@H](n3ccc(=O)[nH]c3=O)[C@H](O)[C@@H]2O)[C@H](NCCCNC(=O)[C@H](CC(C)C)NC(=O)[C@@H](NC(=O)N[C@H](C(=O)O)C(C)C)[C@@H]2CCN=C(N)N2)C(=O)O)O[C@H](CN)[C@H]1O` [compound 3, muraymycin D1], on Mur15 [4], the Michaelis constant (Km) was 600 ± 100 µM and the turnover number (kcat) turned out to be 0.167 ± 0.017 s⁻¹. Moreover, the “total turnover number (TTN)” value at Mur15 [4] (with native substrate (3) or unnatural substrate (muraymycin B), estimated) is reported as not below 800. Further, the “Mur15-catalyzed hydroxylation (substrate conversion)” value on Mur15 [2] is on record as “a new peak with a mass corresponding to mono-hydroxylated 3”. Take `CC(C)C[C@H](NC(=O)[C@@H](NC(=O)N[C@H](C(=O)O)C(C)C)[C@@H]1CCN=C(N)N1)C(=O)NCCCN[C@H](C(=O)O)[C@H](O[C@@H]1O[C@H](CN)[C@@H](O)[C@H]1O)[C@H]1O[C@@H](n2ccc(=O)[nH]c2=O)[C@H](O)[C@@H]1O` [compound 4, muraymycin D2]: the “Mur15-catalyzed hydroxylation (substrate conversion)” value at Mur15 [2] was “mono-hydroxylated”. With `CO[C@H]1[C@H](O[C@H]([C@H]2O[C@@H](n3ccc(=O)[nH]c3=O)[C@H](O)[C@@H]2O)[C@H](NCCCNC(=O)[C@@H](NC(=O)[C@@H](NC(=O)N[C@H](C(=O)O)C(C)C)[C@@H]2CCN=C(N)N2)[C@@H](O)C(C)C)C(=O)O)O[C@H](CN)[C@H]1O` [compound 8, muraymycin C1], the “effect of conversion of 3 to 8 on anti-M. smegmatis activity” value with M. smegmatis is reported as “minimal effect”. For the same molecule, the “effect of conversion of 3 to 8 on E. coli activity” value in the assay with E. coli is reported as “minimal effect”. Also, the “Mur15-catalyzed hydroxylation (substrate conversion)” value on Mur15 [2] is “remained unchanged”.

On to `N=C(N)NCCC[C@H](NC(=O)NC(Cc1ccccc1)C(=O)O)C(=O)O` (stereo partly drawn) [compound 11, L-Phe-(C=O)-L-Arg], for which the “conversion by AnpI” value in the assay with AnpI is “No product was observed”. As to `CO[C@H]1[C@H](O[C@H]([C@H]2O[C@@H](n3ccc(=O)[nH]c3=O)[C@H](O)[C@@H]2O)[C@H](NCCCNC(=O)[C@@H](NC(=O)[C@@H](NC(=O)N[C@H](C(=O)O)C(C)C)[C@@H]2CCN=C(N)N2)[C@@H](OC(=O)CCCCCCCCCCCCN(O)C(=N)N)C(C)C)C(=O)O)O[C@H](CN)[C@H]1O` [muraymycin A1], the “Mur15-catalyzed hydroxylation (substrate conversion)” value at Mur15 [2] is given as “mass consistent with a mono-hydroxylated product”. `CO[C@H]1[C@H](O[C@H]([C@H]2O[C@@H](n3ccc(=O)[nH]c3=O)[C@H](O)[C@@H]2O)[C@H](NCCCNC(=O)[C@@H](NC(=O)[C@@H](NC(=O)N[C@H](C(=O)O)C(C)C)[C@@H]2CCN=C(N)N2)[C@@H](OC(=O)CCCCCCC(C)C)C(C)C)C(=O)O)O[C@H](CN)[C@H]1O` [muraymycin B2]: on Mur15 [4], the Km was 930 µM and the kcat turned out to be 0.108 ± 0.0083 s⁻¹. For the same molecule, the “drop in catalytic efficiency when compared with 3” value at Mur15 [4] (with respect to muraymycin B2, saturating αKG) is listed as ~ 2 -fold. In addition, the “Mur15-catalyzed hydroxylation (substrate conversion)” value on Mur15 [2] was “mass consistent with a mono-hydroxylated product”. As for `CO[C@H]1[C@H](O[C@H]([C@H]2O[C@@H](n3ccc(=O)[nH]c3=O)[C@H](O)[C@@H]2O)[C@H](NCCCNC(=O)[C@@H](NC(=O)[C@@H](NC(=O)N[C@H](C(=O)O)C(C)C)[C@@H]2CCN=C(N)N2)[C@@H](OC(=O)CCCCC(C)C)C(C)C)C(=O)O)O[C@H](CN)[C@H]1O` [muraymycin B6], on Mur15 [2], the “Mur15-catalyzed hydroxylation (substrate conversion)” value was “mass consistent with a mono-hydroxylated product”. Turning to L-[^14C]Arg, in the assay on Mur12, the “loading of Mur12 T domain” value is “A faint band corresponding to the molecular weight of Mur12 was detected”. The “covalent modification of holo-SlAnpD(AT)” value with holo-SlAnpD(AT) is reported as “covalently modified”. As for L-[^14C]Leu, the “self-loading of Mur21” value in the assay with Mur21 [5] is given as “not observed”. For the molecule L-[^14C]Phe, the “covalent modification of AnpE orthologs” value in the assay on AnpE orthologs [6] is “covalent modification of the AnpE orthologs was detected”. Regarding L-[^14C]Val, in the assay with Mur14, the “loading of Mur14” value is reported as “not observed”. Also, in the assay on AnpF, the “covalent modification of AnpF” value is “Covalent modification of AnpF was observed”.

As to α-MAPI [compound 9], the “conversion by AnpI” value with AnpI is “Neither, however, were converted to a product”.
